Compounds with a hit are over-represented: about 2.6% of the library has one in this group of screens.
rCAG RNA binder: binds r(CAG) RNA repeats | r(CAG) RNA repeat, TO-PRO-1 dye displacement fluorescence | inhibition, % at 3 µM | 370,000 compounds, 1.3% hits;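 active = inhibition above the plate cutoff, the mean of all test compounds on that plate plus 3 SD, cut at about 35% in these data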;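 note: 0% = DMSO alone and 100% = 100 µM mitoxantrone as full dye displacement; higher means more dye released from RNA so lower well fluorescence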
NadD block: NadD (S. aureus) enzyme inhibition | inhibition, % at 20 µM | purified NadD enzyme, colorimetric absorbance read-out | 360,000 compounds, 0.78% hits; in the data active = inhibition above about 26%
core dimer inh: HCV core protein dimerization inhibition; TR-FRET GST/Flag-core106 dimerization, 1536-well; inhibition, % at 5 µM; 300,000 compounds, 0.33% hits;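 active = inhibition above the mean of all tested compounds plus 3 SD, set per screening campaign, cut at about 45% in these data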
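Assay system: Tagged HCV core106 pair (GST and Flag) | Buffer or medium: KF-containing HEPES buffer, pH 7.45, DTT, CHAPS, BSA | Also added: Eu donor and XL665 acceptor anti-tag antibodies | Dosing: One concentration, 5 µM, in 0.5% DMSO | Timing: 4 h at 22.5 °C | Technique: TR-FRET 671 and 617 nm emission | Repeats: Singlicate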
ABHD5 PLIN5 PPI: ABHD5-PLIN5 protein interaction inhibition. inhibition, % at 4 µM. AID 602281. Split G. princeps luciferase complementation, luminescence, 4 h. 360,000 compounds, 0.78% hits;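 active = inhibition above the mean inhibition across every tested compound plus 3 SD, cut at about 22% in these data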;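 note: 0% = DMSO only wells and the 100% control is not disclosed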
Target sequence (Q00G26 whole entry, looked up): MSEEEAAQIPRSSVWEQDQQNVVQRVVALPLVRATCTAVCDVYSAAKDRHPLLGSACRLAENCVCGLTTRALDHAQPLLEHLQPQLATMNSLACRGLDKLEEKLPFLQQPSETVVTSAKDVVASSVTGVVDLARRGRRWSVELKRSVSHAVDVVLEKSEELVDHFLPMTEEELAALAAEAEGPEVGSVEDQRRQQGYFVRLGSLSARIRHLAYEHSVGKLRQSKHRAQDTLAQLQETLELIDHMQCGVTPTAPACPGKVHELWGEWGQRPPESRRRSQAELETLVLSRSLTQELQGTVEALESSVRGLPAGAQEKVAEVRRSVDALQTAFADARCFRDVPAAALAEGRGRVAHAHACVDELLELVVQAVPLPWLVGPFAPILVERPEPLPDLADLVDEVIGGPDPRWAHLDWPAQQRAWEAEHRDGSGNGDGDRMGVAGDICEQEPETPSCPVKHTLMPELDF
Target sequence (Q8WTS1 whole entry, looked up): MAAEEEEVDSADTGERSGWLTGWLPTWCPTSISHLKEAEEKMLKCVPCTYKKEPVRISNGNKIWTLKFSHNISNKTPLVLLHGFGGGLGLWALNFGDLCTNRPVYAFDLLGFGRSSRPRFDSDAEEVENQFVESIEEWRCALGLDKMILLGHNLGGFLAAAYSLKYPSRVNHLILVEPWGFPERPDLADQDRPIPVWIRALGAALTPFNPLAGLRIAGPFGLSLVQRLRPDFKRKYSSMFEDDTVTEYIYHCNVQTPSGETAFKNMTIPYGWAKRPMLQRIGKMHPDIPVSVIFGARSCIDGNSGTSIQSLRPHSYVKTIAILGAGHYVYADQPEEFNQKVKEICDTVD
rCAG binder conf: r(CAG) RNA repeat binding, confirmation. shares compounds with rCAG RNA binder. TO-PRO-1 dye displacement fluorescence. inhibition, % at 3 µM. 4,300 compounds, 70% hits;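 active = inhibition above a per-plate cutoff, the mean inhibition of sample wells plus 3 SD, cut at about 35% in these data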;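 note: loss of TO-PRO-1 fluorescence as compound displaces dye from 1x1 AA loop RNA; 0% = DMSO only wells and 100% = 100 µM mitoxantrone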
dCAG dye counter: disrupts DNA CAG TO-PRO-1 complex, flagging rCAG hits | inhibition, % at 3 µM | AID 652068 | shares compounds with rCAG RNA binder | d(CAG) DNA oligo TO-PRO-1 dye displacement, fluorescence | 4,300 compounds, 94% hits;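 active = inhibition above its plate's cutoff, the mean test-well inhibition plus 3 SD, cut at about 4.8% in these data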;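 note: 0% = DNA dye mix with DMSO and 100% = 100 µM mitoxantrone; hits displace the dye from DNA and so lower well fluorescence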
DNA CAG DR: counter-screen for rCAG binders: inhibitors of DNA CAG TO-PRO-1 complex; AID 686960; 250 compounds, 20% hits; shares compounds with rCAG RNA binder; DNA CAG/GTC duplex TO-PRO-1 dye displacement fluorescence; IC50, µM; in the data active = IC50 below about 10 µM
Active calls of the source: *; i = inactive; x = not tested or not shown.

SMILES	rCAG RNA binder	NadD block	core dimer inh	ABHD5 PLIN5 PPI	rCAG binder conf	dCAG dye counter	others
Cc1noc(NS(=O)(=O)c2ccc(NC(=O)/C=C/c3ccccc3)cc2)c1C	39*	-5	x	4	37*	6.7*
Cc1cc(/C=C(\C#N)c2nc3ccccc3[nH]2)c(C)n1C	10	9	-15	3	x	x
N#C/C(=N\Nc1ccc(Cl)cc1)C(=O)c1ccccc1	59*	1	5	6	58*	14*
CS(=O)(=O)c1ccc2nc(NC(=O)c3ccc(NS(=O)(=O)c4cccc([N+](=O)[O-])c4)cc3)sc2c1	72*	14	7	8	70*	31*	DNA CAG DR=9.4*
N#Cc1c(=O)c2nc(NCc3ccccc3)ncc2n2ccccc12	9	20	11	0	x	x
OC[C@@H]1CN(Cc2ccc(F)cc2)C[C@H](n2cnc3c(N4CCN(c5ccccc5)CC4)ncnc32)O1	5	-1	x	2	x	x
Cc1nc(NC(=O)c2ccccc2)sc1-c1cc(C(=O)NCCO)nn1Cc1ccccc1	1	x	x	10	x	x
CCOC(=O)c1nccnc1C(=O)Nc1cccc(C(F)(F)F)c1	-5	-4	-1	1	x	x
COc1ccc(C2C(C(=O)N3CCN(c4ccccc4C)CC3)CC(=O)N2c2ccc(OC)cc2)cc1 (configuration not stated)	2	x	x	x	x	x
CC(NC(=O)/C=C/c1ccco1)c1nc2ccccc2n1Cc1c(Cl)cccc1Cl (configuration not stated)	8	12	35	11	x	x
O=C(Nc1nnc(SCc2cccc3ccccc23)s1)C1COc2ccccc2O1 (configuration not stated)	50*	6	19	-6	40*	8.2*
CCOC(=O)C1CCCN(C(=O)Cc2ccc(OC)c(OC)c2)CC1 (configuration not stated)	0	2	x	0	x	x
O=C(O)CSc1nnc(COc2cccc3ccccc23)n1Cc1ccccc1	38*	4	8	1	43*	11*
COc1ccccc1-n1c(SCC(=O)Nc2ccc(Br)cc2)nc(O)cc1=O	42*	4	-2	2	17	7.5*
O=C(CCc1ccccc1)N[C@H]1[C@H](O)CCC[C@]12C(=O)N(Cc1ccccc1)c1ccccc12	2	x	x	x	x	x
N#Cc1c(-c2ccccc2)cc(-c2ccccc2)nc1SCCC(=O)O	61*	4	4	2	66*	28*	DNA CAG DR=>30
O=C(Nc1ccc(Cl)c(Cl)c1)Nc1ccccc1C(=O)O	61*	-5	-1	-2	51*	11*	DNA CAG DR=>30
O=C(Nc1sc2c(c1C(=O)O)CCC2)c1ccccc1Cl	12	-6	3	-1	x	x
Cc1ccc(CNC(=O)C2CC(c3ccc([N+](=O)[O-])cc3)=NO2)cc1 (configuration not stated)	44*	-3	7	-1	3	0
CC(=O)Nc1ccc(S(=O)(=O)Nc2nc3ccccc3nc2Nc2ccc(O)cc2)cc1	21	-4	-9	2	x	x
C[C@]12c3[nH]c4cc(-c5ccco5)ccc4c3CCN1C(=O)[C@@H](CC(=O)NCc1cccc(C(F)(F)F)c1)C[C@@H]2C(=O)N1CCOCC1	10	1	x	12	x	x
O=C(NCc1ccccc1)C(c1ccc(C(F)(F)F)cc1)n1c(=O)c(-c2ccccc2)nc2ccccc21 (configuration not stated)	2	x	x	-3	x	x
Cc1nc(NC(=O)CC(C)C)sc1-c1csc(Nc2ccc(Cl)cc2Cl)n1	29	26	-6	-24	x	x
O=C(Nc1ccccc1C(=O)Nc1nnc(C(F)(F)F)s1)c1ccccc1	38*	5	9	6	72*	33*
Cc1ccc(S(=O)(=O)NN2C(=O)/C(=C/c3cccs3)SC2=S)cc1	63*	5	6	-2	55*	22*
COc1ccc(-c2nn(-c3ccccc3)cc2C(=O)Nc2cccc(C(=O)O)c2)cc1[N+](=O)[O-]	71*	10	17	-6	61*	24*
CCOC(=O)[C@]12CCCC3=C1N(CCC3)C(=O)[C@@H](CC(=O)NCc1ccc(OC)c(OC)c1)C2	-1	x	x	x	x	x
